Calls of active or inactive are those of the source. No cut-off for these calls is given here.

Data set [1] deals with Mus musculus. The experiment in a line: Toxicity in nude mouse xenografted with human A549 cells assessed as body weight loss at 60 mg/kg, iv tid administered 2 days measured for 20 days. Format: organism-based. More on the design: dose 60 mg/kg, route intravenous. The settings on record: in vivo, 480 h. On the technique in general: In xenograft studies the graft and the host belong to different species.

The test system of data set [2] is Mus musculus. The experiment in a line: Toxicity in nude mouse xenografted with human HT-29 cells assessed as body weight loss at 60 mg/kg, iv tid administered 2 days measured for 20 days. Format: organism-based. More on the design: dose 60 mg/kg, route intravenous. The settings on record: in vivo, 480 h.
Data set [3] concerns HT-29. The experiment in a line: Antitumor activity against human HT-29 cells xenografted in nude mouse assessed as tumor growth inhibition at 60 mg/kg, iv tid administered 2 days measured on day 22. The class given is functional, organism-based. More on the design: dose 60 mg/kg.
Data set [4] deals with T1, DNA topoisomerase 1 (Homo sapiens) (UniProt P11387).
T1 sequence (whole entry): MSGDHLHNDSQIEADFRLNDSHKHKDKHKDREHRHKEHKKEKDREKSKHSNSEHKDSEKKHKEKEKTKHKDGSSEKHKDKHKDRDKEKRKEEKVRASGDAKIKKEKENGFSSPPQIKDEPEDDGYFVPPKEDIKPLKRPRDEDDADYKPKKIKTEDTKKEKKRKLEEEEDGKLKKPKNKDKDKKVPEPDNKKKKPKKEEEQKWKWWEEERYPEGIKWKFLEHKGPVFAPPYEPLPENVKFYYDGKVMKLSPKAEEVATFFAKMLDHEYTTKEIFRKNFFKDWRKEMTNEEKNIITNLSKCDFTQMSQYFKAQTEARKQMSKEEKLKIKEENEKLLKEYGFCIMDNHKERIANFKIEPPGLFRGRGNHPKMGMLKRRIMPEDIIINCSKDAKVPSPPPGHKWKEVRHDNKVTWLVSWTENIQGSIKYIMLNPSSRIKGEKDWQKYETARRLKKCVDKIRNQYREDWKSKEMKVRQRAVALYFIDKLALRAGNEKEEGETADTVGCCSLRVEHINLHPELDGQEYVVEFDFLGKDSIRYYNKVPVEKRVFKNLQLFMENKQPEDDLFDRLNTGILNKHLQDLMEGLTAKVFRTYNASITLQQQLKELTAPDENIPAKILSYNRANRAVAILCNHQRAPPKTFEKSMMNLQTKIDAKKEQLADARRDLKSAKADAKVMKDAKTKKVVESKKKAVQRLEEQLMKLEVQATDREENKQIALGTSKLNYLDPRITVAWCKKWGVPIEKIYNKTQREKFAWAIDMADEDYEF
The data set is described as follows: Inhibition of DNA topoisomerase 1 (unknown origin)-mediated relaxation of supercoiled pHOT DNA at 25 to 100 uM after 30 to 45 mins by agarose gel electrophoresis. A digest of the protocol: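 Supercoiled pHOT DNA (200 ng) and compound in 10 mM Tris-HCl pH 7.9 with 1 mM EDTA at 37 °C. Reaction started with 1 unit topo I, run 30−45 min, stopped with 10% SDS. Products separated on 1% agarose at 50 V for 90 min and stained with ethidium bromide.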

Data set [5] concerns HT-29. The experiment in a line: Antitumor activity against human HT-29 cells xenografted in nude mouse assessed as tumor growth inhibition at 60 mg/kg, iv tid administered 2 days measured on day 20. More on the design: dose 60 mg/kg. Format: functional, organism-based.
Another data set deals with A549. The experiment in a line: Antitumor activity against human A549 cells xenografted in nude mouse assessed as tumor growth inhibition at 60 mg/kg, iv tid administered 2 days measured on day 20 relative to vehicle-treated control. To be noted: read-out: TGI. Format: functional.

As for `CCc1c2c(nc3ccc(OC(=O)N4CCC(N5CCCCC5)CC4)cc13)-c1cc3c(c(=O)n1C2)COC(=O)[C@]3(O)CC` [IRINOTECAN], the Activity result in the data set on Mus musculus [1] and in the data set with Mus musculus [2] was “Toxic” throughout. Besides, the TGI result with HT-29 [3] was “inactive”. The inhibition result in data set [4] is “Active”. Moreover, the TGI entry with HT-29 [5] was “Active”. The inhibition in vivo at 60 mg/kg with A549 worked out at 50%.
